Results as given in ChEMBL document CHEMBL1268868, “Discovery and mechanistic study of a class of protein arginine methylation inhibitors” (J Med Chem, 2010).
pIC50: −log10 of the molar value. Calls of active or inactive are those of the source. The calls are words filed in the database; no cut-off is given here.

What was measured:
[1] = biological target: T1, Protein arginine N-methyltransferase 1 (Homo sapiens, UniProt Q99873); assay: Inhibition of His6x-tagged PRMT1-mediated protein arginine methylation expressed in Escherichia coli BL21 (DE3) assessed as retained fractional activity of enzyme at 100 uM using H4(1-20) and [14C]-AdoMet by scintillation counting; design: scale not given: the % may be the effect or the level left
How it was run: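 His6x-PRMT1 (0.1 μM) with 2 μM H4(1-20) and 5 μM [14C]-AdoMet, compound at 100 μM or absent, 30 °C in 50 mM HEPES pH 8.0, 0.5 mM DTT, 1 mM EDTA, 50 mM NaCl. Substrates and compound preincubated 5 min before enzyme addition. Quenched on P81 paper, NaHCO3 wash, methylated product counted by liquid scintillation.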
Target sequence in this assay (Q99873 whole entry, looked up): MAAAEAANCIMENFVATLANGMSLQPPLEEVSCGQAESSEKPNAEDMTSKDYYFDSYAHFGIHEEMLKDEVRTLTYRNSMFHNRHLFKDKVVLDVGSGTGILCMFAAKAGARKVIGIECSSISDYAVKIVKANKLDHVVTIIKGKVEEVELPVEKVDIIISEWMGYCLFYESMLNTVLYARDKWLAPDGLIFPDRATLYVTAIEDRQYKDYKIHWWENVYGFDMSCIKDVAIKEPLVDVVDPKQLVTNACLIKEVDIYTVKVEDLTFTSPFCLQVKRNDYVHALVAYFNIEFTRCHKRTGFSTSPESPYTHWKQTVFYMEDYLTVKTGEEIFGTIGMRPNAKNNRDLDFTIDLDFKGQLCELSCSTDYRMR

[2] = biological target: T1, Protein arginine N-methyltransferase 1; assay: Inhibition of His6x-tagged PRMT1-mediated arginine methylation expressed in Escherichia coli BL21 (DE3) assessed as residual activity at 100 uM using H4(1-20) and [14C]-AdoMet by scintillation counting; values are per cent of control
Target sequence in this assay (Q99873 whole entry, looked up): as above

[3] = biological target: T1, Protein arginine N-methyltransferase 1; assay: Inhibition of His6x-tagged PRMT1-mediated arginine methylation expressed in Escherichia coli BL21 (DE3) assessed as residual activity at 500 uM using H4(1-20) and [14C]-AdoMet by scintillation counting
Target sequence in this assay (Q99873 whole entry, looked up): as above

[4] = biological target: T1, Protein arginine N-methyltransferase 1; assay: Inhibition of His6x-tagged PRMT1-mediated protein arginine methylation expressed in Escherichia coli BL21 (DE3) using GAR R4 peptide and [14C]-AdoMet by scintillation counting
Target sequence in this assay (Q99873 whole entry): as the sequence (Q99873 whole entry, looked up) above

[5] = biological target: T1, Protein arginine N-methyltransferase 1; assay: Inhibition of His6x-tagged PRMT1-mediated protein arginine methylation expressed in Escherichia coli BL21 (DE3) using H4(1-20) and [14C]-SAM by scintillation counting
Target sequence in this assay (Q99873 whole entry): as the sequence (Q99873 whole entry, looked up) above

[6] = biological target: T2, Histone acetyltransferase p300 (Homo sapiens, UniProt Q09472); assay: Inhibition of HAT p300-mediated […] assessed as residual activity at 1 mM using H4(1-20) and [14C]-acetyl CoA by scintillation counting; values are per cent of control
T2 sequence (Q09472 whole entry): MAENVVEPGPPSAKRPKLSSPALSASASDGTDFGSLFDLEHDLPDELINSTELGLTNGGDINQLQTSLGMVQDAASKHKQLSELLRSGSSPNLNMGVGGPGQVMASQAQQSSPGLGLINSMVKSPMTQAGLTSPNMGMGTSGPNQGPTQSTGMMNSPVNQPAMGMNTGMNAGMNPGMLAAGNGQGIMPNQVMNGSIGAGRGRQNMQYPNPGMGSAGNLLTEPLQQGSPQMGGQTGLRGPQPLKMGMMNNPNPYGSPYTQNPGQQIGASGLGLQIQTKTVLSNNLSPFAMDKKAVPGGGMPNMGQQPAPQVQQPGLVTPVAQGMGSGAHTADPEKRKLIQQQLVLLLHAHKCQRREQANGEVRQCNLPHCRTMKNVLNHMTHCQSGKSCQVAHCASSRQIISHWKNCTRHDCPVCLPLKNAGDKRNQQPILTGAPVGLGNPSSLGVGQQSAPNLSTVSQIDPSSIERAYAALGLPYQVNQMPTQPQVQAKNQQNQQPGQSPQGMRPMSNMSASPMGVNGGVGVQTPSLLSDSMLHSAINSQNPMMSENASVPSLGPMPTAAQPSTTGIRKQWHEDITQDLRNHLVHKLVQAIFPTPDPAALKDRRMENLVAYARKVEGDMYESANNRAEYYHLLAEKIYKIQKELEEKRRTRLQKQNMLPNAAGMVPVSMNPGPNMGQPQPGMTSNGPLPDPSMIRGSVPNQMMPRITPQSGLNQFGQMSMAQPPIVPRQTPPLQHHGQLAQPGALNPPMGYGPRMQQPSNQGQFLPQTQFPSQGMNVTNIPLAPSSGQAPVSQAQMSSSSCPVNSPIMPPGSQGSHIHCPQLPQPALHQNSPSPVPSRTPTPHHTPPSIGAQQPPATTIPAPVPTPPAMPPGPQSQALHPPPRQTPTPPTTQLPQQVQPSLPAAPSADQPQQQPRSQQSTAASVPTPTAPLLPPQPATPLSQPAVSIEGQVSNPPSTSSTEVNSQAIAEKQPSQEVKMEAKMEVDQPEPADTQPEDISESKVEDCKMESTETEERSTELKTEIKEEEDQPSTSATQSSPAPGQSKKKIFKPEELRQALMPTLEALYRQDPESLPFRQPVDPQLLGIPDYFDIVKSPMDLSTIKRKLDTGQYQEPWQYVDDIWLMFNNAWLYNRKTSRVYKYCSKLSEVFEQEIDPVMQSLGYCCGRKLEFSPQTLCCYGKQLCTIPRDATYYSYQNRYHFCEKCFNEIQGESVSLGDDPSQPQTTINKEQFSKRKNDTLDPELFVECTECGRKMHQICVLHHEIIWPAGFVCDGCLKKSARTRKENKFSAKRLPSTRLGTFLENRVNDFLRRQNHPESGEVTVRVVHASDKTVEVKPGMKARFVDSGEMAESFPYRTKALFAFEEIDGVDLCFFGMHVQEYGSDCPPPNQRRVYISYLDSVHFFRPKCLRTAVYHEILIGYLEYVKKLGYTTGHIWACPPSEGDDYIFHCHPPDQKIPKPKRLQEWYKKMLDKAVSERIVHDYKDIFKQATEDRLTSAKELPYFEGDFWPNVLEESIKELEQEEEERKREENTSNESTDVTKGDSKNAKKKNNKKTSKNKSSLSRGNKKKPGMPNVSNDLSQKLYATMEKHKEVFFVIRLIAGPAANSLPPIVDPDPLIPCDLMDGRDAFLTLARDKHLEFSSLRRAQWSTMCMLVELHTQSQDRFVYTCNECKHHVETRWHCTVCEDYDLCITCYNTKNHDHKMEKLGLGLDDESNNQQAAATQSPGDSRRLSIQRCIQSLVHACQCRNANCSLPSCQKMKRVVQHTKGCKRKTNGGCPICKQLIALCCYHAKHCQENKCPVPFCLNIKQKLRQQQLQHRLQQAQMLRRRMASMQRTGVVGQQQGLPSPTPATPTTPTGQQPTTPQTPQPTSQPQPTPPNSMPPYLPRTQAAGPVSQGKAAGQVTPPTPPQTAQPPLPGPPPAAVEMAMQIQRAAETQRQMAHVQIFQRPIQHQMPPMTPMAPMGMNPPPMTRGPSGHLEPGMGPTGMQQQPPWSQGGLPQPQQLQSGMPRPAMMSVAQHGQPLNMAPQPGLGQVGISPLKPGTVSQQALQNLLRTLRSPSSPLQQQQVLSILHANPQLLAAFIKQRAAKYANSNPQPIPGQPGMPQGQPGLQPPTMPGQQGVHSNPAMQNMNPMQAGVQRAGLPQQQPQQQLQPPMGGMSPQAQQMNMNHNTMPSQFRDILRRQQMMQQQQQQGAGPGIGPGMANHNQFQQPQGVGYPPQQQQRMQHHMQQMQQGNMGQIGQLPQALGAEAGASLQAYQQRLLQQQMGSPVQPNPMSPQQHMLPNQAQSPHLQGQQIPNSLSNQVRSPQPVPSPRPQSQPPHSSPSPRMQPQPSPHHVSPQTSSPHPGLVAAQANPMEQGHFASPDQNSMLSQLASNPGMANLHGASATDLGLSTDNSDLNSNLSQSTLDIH

[7] = biological target: Protein arginine N-methyltransferase 3 (Homo sapiens, UniProt O60678); assay: Inhibition of His6x-tagged PRMT3-mediated arginine methylation expressed in Escherichia coli BL21 (DE3) using GAR R4 peptide and [14C]-SAM by scintillation counting
Chain of Protein arginine N-methyltransferase 3 (O60678 whole entry): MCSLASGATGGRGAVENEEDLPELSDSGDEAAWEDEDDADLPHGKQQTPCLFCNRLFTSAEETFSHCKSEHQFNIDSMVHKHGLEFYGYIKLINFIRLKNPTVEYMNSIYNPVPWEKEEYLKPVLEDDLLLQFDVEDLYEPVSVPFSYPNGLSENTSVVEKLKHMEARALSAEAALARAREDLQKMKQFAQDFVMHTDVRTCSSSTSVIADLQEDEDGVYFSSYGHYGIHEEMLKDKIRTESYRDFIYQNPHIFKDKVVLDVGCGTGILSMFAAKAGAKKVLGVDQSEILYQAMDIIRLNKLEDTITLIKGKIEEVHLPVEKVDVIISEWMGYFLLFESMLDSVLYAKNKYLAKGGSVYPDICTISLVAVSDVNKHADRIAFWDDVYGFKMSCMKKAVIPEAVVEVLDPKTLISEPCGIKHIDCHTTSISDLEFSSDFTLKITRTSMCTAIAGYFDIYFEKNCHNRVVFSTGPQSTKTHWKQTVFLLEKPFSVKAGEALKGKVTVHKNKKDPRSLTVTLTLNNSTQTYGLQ
How it was run: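 His6x-PRMT3 expressed in E. coli BL21(DE3), Ni-NTA purified; 0.1 μM enzyme, 2 μM R4 peptide, 5 μM [14C]-SAM, varied inhibitor, 30 °C in 50 mM HEPES pH 8.0, 0.5 mM DTT, 1 mM EDTA, 50 mM NaCl; 5 min preincubation before enzyme. P81 filter capture, liquid scintillation; IC50 = inhibitor concentration giving half-maximal activity.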

[8] = biological target: T2, Histone acetyltransferase p300; assay: Inhibition of HAT p300-mediated […] using H4(1-20) and [14C]-acetyl CoA by scintillation counting
How it was run: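 Recombinant p300 HAT domain (1287-1666), 20 nM, with 10 μM H4(1-20) and 10 μM [14C]-acetyl CoA plus increasing inhibitor in 50 mM HEPES pH 8.0, 50 mM NaCl, 0.5 mM DTT, 1 mM EDTA; 10 min at 30 °C. Quenched on P81 filter paper, acetylated product counted by liquid scintillation; fractional activity plotted against inhibitor concentration.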

[9] = biological target: Protein arginine N-methyltransferase 6 (Homo sapiens, UniProt Q96LA8); assay: Inhibition of His6x-tagged PRMT6-mediated arginine methylation expressed in Escherichia coli BL21 (DE3) using H3(1-31) peptide and [14C]-SAM by scintillation counting
Chain of Protein arginine N-methyltransferase 6 (Q96LA8 whole entry): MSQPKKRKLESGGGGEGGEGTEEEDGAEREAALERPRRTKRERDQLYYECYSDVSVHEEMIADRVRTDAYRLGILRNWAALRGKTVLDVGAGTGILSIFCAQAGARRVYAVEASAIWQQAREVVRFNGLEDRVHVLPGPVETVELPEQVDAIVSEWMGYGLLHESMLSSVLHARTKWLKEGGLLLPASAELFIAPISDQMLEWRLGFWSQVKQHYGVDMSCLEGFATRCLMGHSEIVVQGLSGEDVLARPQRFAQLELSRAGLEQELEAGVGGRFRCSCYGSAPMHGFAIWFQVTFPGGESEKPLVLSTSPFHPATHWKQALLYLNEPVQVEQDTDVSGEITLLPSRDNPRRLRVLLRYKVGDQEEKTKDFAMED
How it was run: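 His6x-PRMT6 from E. coli BL21(DE3), Ni-NTA purified; 0.5 μM enzyme, 10 μM H3(1-31), 5 μM [14C]-SAM and varied inhibitor at 30 °C in HEPES pH 8.0 buffer with DTT, EDTA, NaCl; 5 min preincubation before enzyme. Product captured on P81 paper, counted by liquid scintillation; IC50 taken at half-maximal activity.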

[10] = biological target: T3, Histone-arginine methyltransferase CARM1 (Mus musculus, UniProt Q9WVG6); assay: Inhibition of mouse GST-tagged CARM1-mediated arginine methylation expressed in Escherichia coli BL21 (DE3) using H3(1-31) and [14C]-SAM by scintillation counting
T3 sequence (Q9WVG6 whole entry): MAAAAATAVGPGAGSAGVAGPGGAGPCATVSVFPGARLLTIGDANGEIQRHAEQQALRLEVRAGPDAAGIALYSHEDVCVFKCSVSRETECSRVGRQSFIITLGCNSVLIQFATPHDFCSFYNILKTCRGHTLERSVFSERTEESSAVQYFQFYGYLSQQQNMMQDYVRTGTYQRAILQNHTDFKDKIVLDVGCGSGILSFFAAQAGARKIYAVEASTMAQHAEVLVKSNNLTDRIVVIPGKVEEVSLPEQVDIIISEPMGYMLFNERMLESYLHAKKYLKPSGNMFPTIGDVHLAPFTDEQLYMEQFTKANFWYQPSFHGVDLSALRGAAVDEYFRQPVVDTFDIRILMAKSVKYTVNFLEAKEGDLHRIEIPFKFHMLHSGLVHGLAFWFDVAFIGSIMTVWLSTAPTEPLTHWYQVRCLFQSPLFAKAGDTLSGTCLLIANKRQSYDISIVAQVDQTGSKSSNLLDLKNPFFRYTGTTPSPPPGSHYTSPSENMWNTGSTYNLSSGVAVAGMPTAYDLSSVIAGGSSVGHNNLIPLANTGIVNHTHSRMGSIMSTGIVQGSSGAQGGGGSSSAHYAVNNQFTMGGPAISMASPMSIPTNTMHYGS
How it was run: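 GST-tagged mouse CARM1 from E. coli BL21(DE3), glutathione-agarose purified; 5 μM enzyme, 1 mM H3(1-31), 30 μM [14C]-SAM, inhibitor up to 500 μM, 30 °C in 50 mM HEPES pH 8.0, 0.5 mM DTT, 1 mM EDTA, 50 mM NaCl. P81 filter capture, liquid scintillation counting.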

Q: `N#Cc1cccc(C#N)c1Oc1ccc(S(=O)(=O)Nc2ccc(Cl)cc2)cc1` was tested. Which Activity [1] did it give?
A: The Activity was 100%.

Q: `CC(=O)Nc1ccc2cc(S(=O)(=O)O)cc(OS(=O)(=O)c3ccccc3)c2c1` was tested. Which residual activity [2] did it give?
A: Its residual activity is 71.4%.

Q: How did the Activity [1] turn out when `Cn1c(SCC(=O)Nc2ccccc2)nnc1-c1cncc(C#Cc2ccccc2)c1` was run?
A: The Activity was 100%.

Q: Which inhibition [3] does the source give for `NS(=O)(=O)c1ccc(CNc2ccnc3cc4ccccc4cc23)cc1` here?
A: Its inhibition is “inactive”.

Q: With `NS(=O)(=O)c1ccc2c(O)cc(S(N)(=O)=O)cc2c1` as the compound, how does the inhibition [3] read?
A: The inhibition was “inactive”.

Q: For `O=S(=O)(Nc1ccccc1)c1cc(S(=O)(=O)Nc2ccccc2)c2cc(O)ccc2c1`, which inhibition [3] is on record?
A: Its inhibition is “inactive”.

Q: With `CC(=O)Nc1cc([N+](=O)[O-])c(N(C)S(=O)(=O)c2ccccc2)c2ccccc12` as the compound, how does the inhibition [3] read?
A: Its inhibition is “inactive”.

Q: `CCOC(=O)c1ccc(N2C(=O)CC(Sc3ccccc3C(=O)O)C2=O)cc1` (stereo not given) was tested. Which inhibition [3] did it give?
A: Its inhibition is “inactive”.

Q: With `O=C1N=c2ccccc2=C1Nc1ccc(Cc2ccc(NC3=c4ccccc4=NC3=O)cc2)cc1` as the compound, how does the Activity [1] read?
A: Its Activity is 100%.

Q: How did the pIC50 [4] turn out when `O=S(=O)(O)c1cc(O)c2c(/N=N/c3c(S(=O)(=O)O)cc4cc(S(=O)(=O)O)cc(O)c4c3O)cc(S(=O)(=O)O)cc2c1` was run?
A: The pIC50 was 3.33.

Q: And the pIC50 [5]?
A: Its pIC50 is 4.14.

Q: For `COc1ccc(S(=O)(=O)Nc2ccc(S(=O)(=O)Nc3cccc4ccccc34)cc2)cc1OC`, which inhibition [3] is on record?
A: Its inhibition is “inactive”.

Q: For `CCOc1cc(C=O)ccc1OS(=O)(=O)c1ccc2ccccc2c1`, which inhibition [3] is on record?
A: Its inhibition is “inactive”.

Q: How did the Activity [1] turn out when `O=C(OC[C@@H]1CO[C@@](Cn2ccnc2)(c2ccc(Cl)cc2Cl)O1)c1ccccc1` was run?
A: The Activity was 100%.

Q: With `COc1cc(C=O)cc(I)c1OS(=O)(=O)c1ccc2ccccc2c1` as the compound, how does the inhibition [3] read?
A: The inhibition was “inactive”.

Q: How did the residual activity [6] turn out when `N=C(N)c1ccc(/C=C/c2ccc(C(=N)N)cc2)cc1` was run?
A: Its residual activity is 84%.

Q: How did the pIC50 [7] turn out when `CC(=O)Nc1ccc(/N=N/c2c(S(=O)(=O)O)cc3cc(NC(=O)Nc4ccc5c(O)c(/N=N/c6ccccc6)c(S(=O)(=O)O)cc5c4)ccc3c2O)cc1` was run?
A: The pIC50 was 5.15.

Q: And the pIC50 [8]?
A: The pIC50 was 4.67.

Q: What about the pIC50 [9] of the same compound?
A: The pIC50 was 4.41.

Q: What about the pIC50 [10] of the same compound?
A: Its pIC50 is 2.70.

Q: `Cc1ccc(C(=O)Nc2ccc(S(=O)(=O)O)c3cc(S(=O)(=O)O)cc(S(=O)(=O)O)c23)cc1NC(=O)c1cccc(NC(=O)Nc2cccc(C(=O)Nc3cc(C(=O)Nc4ccc(S(=O)(=O)O)c5cc(S(=O)(=O)O)cc(S(=O)(=O)O)c45)ccc3C)c2)c1` [SURAMIN] was tested. Which pIC50 [4] did it give?
A: The pIC50 was 3.00.

Q: And the pIC50 [5]?
A: The pIC50 was 5.27.

Q: Which inhibition [3] does the source give for `CNc1ccc2c(O)cc(S(=O)(=O)O)cc2c1` here?
A: Its inhibition is “inactive”.

Q: For `O=S(=O)(Oc1cccc2c(OS(=O)(=O)c3ccccc3)cccc12)c1ccccc1`, which inhibition [3] is on record?
A: The inhibition was “inactive”.

Q: Which inhibition [3] does the source give for `Nc1cc(S(=O)(=O)O)cc2cccc(S(=O)(=O)O)c12` here?
A: The inhibition was “inactive”.

Q: `CCOC(=O)[C@H]1CCCN(S(=O)(=O)c2cc(S(=O)(=O)c3ccccc3)cs2)C1` was tested. Which Activity [1] did it give?
A: Its Activity is 100%.

Q: Which inhibition [3] does the source give for `CCOc1cc(C=O)cc(Br)c1OS(=O)(=O)c1ccc2ccccc2c1` here?
A: Its inhibition is “inactive”.

Q: `O=Cc1ccc(OS(=O)(=O)c2ccc3ccccc3c2)c(Br)c1` was tested. Which inhibition [3] did it give?
A: Its inhibition is “inactive”.

Q: `O=C(Nc1cccc2c(S(=O)(=O)O)cccc12)c1ccccc1` was tested. Which residual activity [2] did it give?
A: The residual activity was 86.9%.

Q: With `COc1ccc(S(=O)(=O)Oc2ccc3ccccc3c2)c2ccccc12` as the compound, how does the inhibition [3] read?
A: The inhibition was “inactive”.

Q: Which inhibition [3] does the source give for `CCOc1ccc(S(=O)(=O)NCCNS(=O)(=O)c2ccc(OCC)c3ccccc23)c2ccccc12` here?
A: Its inhibition is “inactive”.

Q: Which inhibition [3] does the source give for `O=S(=O)(O)c1cc(O)c2c(S(=O)(=O)O)cc(S(=O)(=O)O)cc2c1` here?
A: The inhibition was “inactive”.

Q: How did the Activity [1] turn out when `Cc1ccccc1Nc1nc(-c2ccccc2)c(C(=O)Nc2cccnc2)s1` was run?
A: The Activity was 100%.

Q: With `O=C(Nc1ccc2c(O)cc(S(=O)(=O)O)cc2c1)Nc1ccc2c(O)cc(S(=O)(=O)O)cc2c1` as the compound, how does the pIC50 [8] read?
A: The pIC50 was 3.93.

Q: For `O=S(=O)(Oc1c(Br)cc(Br)cc1Br)c1ccc2ccccc2c1`, which inhibition [3] is on record?
A: Its inhibition is “inactive”.
